Read-outs that look alike come from different tables or passages of the source.
Key:
[1] = oral dose of 2g/kg; cited from earlier work
[2] = humans, cited from earlier work
[3] = system: Sprague-Dawley (SD) rats; test: 5-day maximum tolerated dose; format: in vivo, rat
Procedure, shortened: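 Thirty Sprague-Dawley rats, 60–65 days old (276–300 g), viral-antibody free, formed 5 groups of 3 males and 3 females. They received 2% carboxymethylcellulose vehicle or test compound suspended in it at 50, 100, 500 or 1000 mg/kg/day by oral gavage once daily for 5 days. Mortality, body weight and food intake were monitored. Terminal hematology, clinical chemistry and necropsy followed, with control and high-dose organs sectioned. Two-tailed Student's t-test, p<0.05.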

[4] = Long-term; format: in vivo, rat; conditions: 100 mg/kg/day oral, day 28
Procedure, shortened: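 Sprague-Dawley rats (3 males and 3 females) were dosed with test compound by oral gavage at 100 mg/kg/day for 28 days, suspended in 2% carboxymethylcellulose. On day 28 the animals were anesthetized and blood was sampled from 5 min to 24 h after dosing. Compound was quantified by LC/MS/MS, and Cmax and Tmax were taken from the mean (n=6) concentration-time profile.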

[5] = system: Sprague-Dawley (SD) rats; test: 28-day toxicology evaluation within long-term PK study, oral gavage once daily; format: in vivo, rat; conditions: 100 mg/kg/day oral
Procedure, shortened: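 Male and female Sprague-Dawley rats, 6–8 weeks old (250–350 g), 3+3 per group, received 2% carboxymethylcellulose vehicle or test compound suspended in it at 100 mg/kg/day by oral gavage for 28 days. Adverse events, body weight and daily food intake were tracked. Terminal hematology and serum biochemistry, gross necropsy, and histopathology of heart, lungs, liver, kidney, spleen and colon followed. Two-tailed Student's t-test versus vehicle, p<0.05.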

[6] = 500 mg/kg oral and 20 mg/kg i.v., blood at 2 and 6 hours; cited from earlier work
[7] = system: LPS-induced experimental periodontal disease; conditions: rats, oral, 28 days, doses 0, 1, 5, 10 and 30 mg/kg; cited from earlier work
[8] = Single dose pharmacokinetic study, oral gavage, blood by LC/MS/MS; format: in vivo, rat
Procedure, shortened: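 Two groups of 6 Sprague-Dawley rats (3 males and 3 females each), 6–8 weeks old, received a single oral gavage of test compound at 500 or 1000 mg/kg, suspended in 2% carboxymethylcellulose. Blood was drawn at 5, 10, 15, 30, 45 min and 1, 2, 4, 6, 24 h. Compound was measured by LC/MS/MS, and t1/2, Tmax and Cmax were derived from mean (n=6) profiles.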

[9] = 50-1000 mg/kg/day oral, 5 days, both sexes
[10] = 28-Day PK Study, compared to placebo-treated controls

## COc1cc(C=CC(=O)CC(=O)C=Cc2ccc(O)c(OC)c2)ccc1O [curcumin, 1,7-bis-(4-hydroxy-3-methoxyphenyl)-1,6-heptadiene-3,5-dione]
[1]
  Cmax: 1350 ± 230 ng/mL
  Time of Cmax: 0.75 h
[2]; oral dose of 10 g/kg
  Cmax in serum: 50.5 ng/mL
  Time of Cmax: 4 h
[2]; oral dose of 12 g/kg
  Cmax in serum: 57.6 ng/mL
  Time of Cmax: 2 h

## O=C(/C=C/c1ccc(O)cc1)C(C(=O)/C=C/c1ccc(O)cc1)C(=O)Nc1ccccc1 [CMC2.24]
[3]; [9]
  Daily food consumption and adverse events: no difference
  Mean body weight vs placebo treated controls: did not show significant differences
[3]; oral, one week of treatment
  Highest dose found safe (MTD not demonstrated): ≥ 1000 mg/kg
[4]
  Peak blood concentration (Cmax): 0.2 ng/mL
  Tmax: 4 h
[5]; 28 days
  Adverse events: no adverse events were reported
[5]; 28 days, both sexes
  Mean body weight vs placebo treated controls: no significant differences
[5]; [10]
  Hematological & Serological parameters: No change observed
  Histology of organs (Heart, Lungs, Spleen, Liver, Kidney, Colon): Normal Histology Observed
[6]
  Bioavailability based on blood analysis: poor bioavailability
[7]
  Minimum effective dose to inhibit inflammation and alveolar bone resorption: 1 mg/kg/day
[8]; oral administration
  Serum half-life: 10 h
[8]; single oral dose 500 mg/kg
  Cmax in blood: 8 ng/mL
  Tmax: 0.75 h
[8]; single oral dose 1000 mg/kg
  Cmax in blood: 6.7 ng/mL
  Tmax: 0.75 h

— publication PMC8842656 (Journal of Experimental Pharmacology, 2022)
